Measured values as given in ChEMBL document CHEMBL1909525, “Synthesis and anticonvulsant activity of novel 2,6-diketopiperazine derivatives. Part 1: perhydropyrrole[1,2-a]pyrazines” (Eur J Med Chem, 2011).
The source made the active and inactive calls. The rule behind the calls is not given here.

Experiments:
[1] = system: Mus musculus; test: Anticonvulsant activity in ip dosed albino Carworth Farms No.1 mouse assessed as time needs to show peak effect for protection against subcutaneous metrazol-induced seizure; format: functional
[2] = Neurotoxicity in po dosed albino Sprague-Dawley rat assessed as motor impairment after 0.25 hrs by rotarod test; format: toxicity, organism-based; settings: in vivo
Outline: (§1)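 Rats dosed orally, compound in 0.5% methylcellulose. MES at 150 mA, 60 Hz, 0.2 s; scMET with pentylenetetrazole 70 mg/kg s.c. plus 30 min observation; rotorod for toxicity.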

[3] = system: Mus musculus; test: Anticonvulsant activity in ip dosed albino Carworth Farms No.1 mouse assessed as protection against electric-current for 3 secs-induced seizure after 0.25 hrs by 6Hz minimal clonic seizure test; format: functional; settings: albino Carworth Farms No.1, ip
[4] = Neurotoxicity in ip dosed albino Carworth Farms No.1 mouse assessed as motor impairment after 0.25 hrs by rotarod test; format: toxicity, organism-based; settings: Carworth Farms No.1 (albino), in vivo
Outline: (§2)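 Mouse quantification at the time of peak effect, compound given i.p. in 0.5% methylcellulose. Groups of at least eight mice received varied doses until at least two points fell between 100 and 0% response. PI = TD50/ED50 MES.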

[5] = system: Rattus norvegicus; test: Anticonvulsant activity in po dosed albino Sprague-Dawley rat assessed as protection against maximal electroshock-induced seizure after 0.25 hrs; format: functional; outline: as §1
[6] = system: Mus musculus; test: Anticonvulsant activity in ip dosed albino Carworth Farms No.1 mouse assessed as protection against maximal electroshock-induced seizure after 0.25 hrs; format: functional; settings: albino Carworth Farms No.1, ip
Outline: as §2, with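 “response. ED50 (MES, scMET) and TD50 (rotorod) with 95% CI by probit analysis (Finney).” for “response.”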

[7] = system: Mus musculus; test: Anticonvulsant activity in ip dosed albino Carworth Farms No.1 mouse assessed as time needs to show peak effect for electric-current for 3 secs-induced seizure after 0.25 hrs by 6Hz minimal clonic seizure test; format: functional
[8] = system: Rattus norvegicus; test: Anticonvulsant activity in po dosed Sprague-Dawley rat assessed as time needs to show peak effect for protection against subcutaneous metrazol-induced seizure after 0.25 hrs; format: functional; outline: as §1
[9] = system: Mus musculus; test: Neurotoxicity in albino Carworth Farms No.1 mouse assessed as motor impairment at 30 mg/kg, ip after 4 hrs by rotarod test; format: toxicity, organism-based; parameters: dose 30 mg/kg, route intraperitoneal; settings: in vivo
Outline: (§3)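 Rotorod neurotoxicity in mice at 6 r.p.m. Compound given i.p. (30, 100, 300 mg/kg) in 0.5% methylcellulose; tested at 30 min and 4 h. Impairment is inability to keep equilibrium on the rod for a given time; scored as impaired/tested.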

[10] = system: Mus musculus; test: Toxicity in albino Carworth Farms No.1 mouse maximal electroshock-induced seizure model assessed as death following tonic extension at 100 mg/kg, ip after 4 hrs; format: organism-based; parameters: dose 100 mg/kg, route intraperitoneal; settings: in vivo
Outline: (§4)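 Mice (18–25 g) were given 30, 100 or 300 mg/kg i.p. in 0.5% (v/v) aqueous methylcellulose. They were tested at 30 min and 4 h with a corneal electroshock (50 mA, 60 Hz, 0.2 s) through electrodes wetted with 0.5% butacaine hemisulphate in 0.9% NaCl. Protection was abolition of hindlimb tonic extension; death following tonic extension was noted per animals tested.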

[11] = system: Mus musculus; test: Anticonvulsant activity in albino Carworth Farms No.1 mouse assessed as protection against maximal electroshock-induced seizure at 100 mg/kg, ip after 4 hrs; format: functional, organism-based; parameters: dose 100 mg/kg
Outline: (§5)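 Mouse MES test with compound given i.p. (30, 100 or 300 mg/kg) in 0.5% methylcellulose; tested at 0.5 and 4 h. Corneal stimulus of 50 mA at 60 Hz for 0.2 s, electrodes primed with 0.5% butacaine in 0.9% NaCl. Protection is abolition of hindlimb tonic extension; scored as protected/tested.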

[12] = system: Mus musculus; test: Neurotoxicity in albino Carworth Farms No.1 mouse assessed as motor impairment at 100 mg/kg, ip after 4 hrs by rotarod test; format: toxicity, organism-based; parameters: dose 100 mg/kg, route intraperitoneal; settings: in vivo; outline: as §3
[13] = system: Mus musculus; test: Anticonvulsant activity in albino Carworth Farms No.1 mouse assessed as protection against subcutaneous metrazol-induced seizure at 100 mg/kg, ip after 4 hrs; format: functional, organism-based; parameters: dose 100 mg/kg
Outline: (§6)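 Mouse scMET test. Compound given i.p. (30, 100 or 300 mg/kg) in 0.5% methylcellulose. Pentylenetetrazole 85 mg/kg (CD97) given s.c. at 0.5 or 4 h, then mice observed for 30 min. Protection is absence of clonic spasms; scored as protected/tested.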

[14] = system: Mus musculus; test: Neurotoxicity in albino Carworth Farms No.1 mouse assessed as motor impairment at 100 mg/kg, ip after 0.5 hrs by rotarod test; format: toxicity, organism-based; parameters: dose 100 mg/kg, route intraperitoneal; settings: in vivo; outline: as §3
[15] = system: Mus musculus; test: Anticonvulsant activity in albino Carworth Farms No.1 mouse assessed as protection against subcutaneous metrazol-induced seizure at 100 mg/kg, ip after 0.5 hrs; format: functional, organism-based; parameters: dose 100 mg/kg; outline: as §6
[16] = system: Mus musculus; test: Anticonvulsant activity in albino Carworth Farms No.1 mouse assessed as protection against subcutaneous metrazol-induced seizure at 30 mg/kg, ip after 0.5 hrs; format: functional, organism-based; parameters: dose 30 mg/kg; outline: as §6
[17] = system: Mus musculus; test: Anticonvulsant activity in albino Carworth Farms No.1 mouse assessed as protection against maximal electroshock-induced seizure at 300 mg/kg, ip after 4 hrs; format: functional, organism-based; parameters: dose 300 mg/kg; outline: as §5
[18] = system: Mus musculus; test: Anticonvulsant activity in albino Carworth Farms No.1 mouse assessed as protection against maximal electroshock-induced seizure at 30 mg/kg, ip after 4 hrs; format: functional, organism-based; parameters: dose 30 mg/kg; outline: as §5
[19] = system: Mus musculus; test: Neurotoxicity in albino Carworth Farms No.1 mouse assessed as motor impairment at 300 mg/kg, ip after 4 hrs by rotarod test; format: toxicity, organism-based; parameters: dose 300 mg/kg, route intraperitoneal; settings: in vivo; outline: as §3
[20] = system: Mus musculus; test: Toxicity in albino Carworth Farms No.1 mouse maximal electroshock-induced seizure model assessed as death following tonic extension at 30 mg/kg, ip after 0.5 hrs; format: organism-based; parameters: dose 30 mg/kg, route intraperitoneal; settings: in vivo; outline: as §4
[21] = system: Mus musculus; test: Anticonvulsant activity in albino Carworth Farms No.1 mouse assessed as protection against subcutaneous metrazol-induced seizure at 300 mg/kg, ip after 0.5 hrs; format: functional, organism-based; parameters: dose 300 mg/kg; outline: as §6
[22] = system: Mus musculus; test: Anticonvulsant activity in albino Carworth Farms No.1 mouse assessed as protection against subcutaneous metrazol-induced seizure at 300 mg/kg, ip after 4 hrs; format: functional, organism-based; parameters: dose 300 mg/kg; outline: as §6
[23] = system: Mus musculus; test: Neurotoxicity in albino Carworth Farms No.1 mouse assessed as motor impairment at 300 mg/kg, ip after 0.5 hrs by rotarod test; format: toxicity, organism-based; parameters: dose 300 mg/kg, route intraperitoneal; settings: in vivo; outline: as §3
[24] = system: Mus musculus; test: Anticonvulsant activity in albino Carworth Farms No.1 mouse assessed as protection against subcutaneous metrazol-induced seizure at 30 mg/kg, ip after 4 hrs; format: functional, organism-based; parameters: dose 30 mg/kg; outline: as §6
[25] = system: Mus musculus; test: Anticonvulsant activity in albino Carworth Farms No.1 mouse assessed as protection against maximal electroshock-induced seizure at 100 mg/kg, ip after 0.5 hrs; format: functional, organism-based; parameters: dose 100 mg/kg; outline: as §5
[26] = system: Mus musculus; test: Anticonvulsant activity in albino Carworth Farms No.1 mouse assessed as protection against maximal electroshock-induced seizure at 300 mg/kg, ip after 0.5 hrs; format: functional, organism-based; parameters: dose 300 mg/kg; outline: as §5
[27] = system: Mus musculus; test: Anticonvulsant activity in albino Carworth Farms No.1 mouse assessed as protection against maximal electroshock-induced seizure at 30 mg/kg, ip after 0.5 hrs; format: functional, organism-based; parameters: dose 30 mg/kg; outline: as §5
[28] = system: Mus musculus; test: Neurotoxicity in albino Carworth Farms No.1 mouse assessed as motor impairment at 30 mg/kg, ip after 0.5 hrs by rotarod test; format: toxicity, organism-based; parameters: dose 30 mg/kg, route intraperitoneal; settings: in vivo; outline: as §3

With `CCC1(C)CC(=O)NC1=O` (stereo not drawn) [ETHOSUXIMIDE] the Time [1] was 0.25 h, the TD50 at 0.25 h [2] was over 500 mg/kg and the ED50 [3] was 167 mg/kg. The TD50 at 0.25 h [4] was 341 mg/kg, the ED50 [5] was over 500 mg/kg and the ED50 [6] was over 500 mg/kg. For the same molecule, the Time [7] was 0.25 h and the Time [8] was 0.25 h.

In the case of `C[C@H]1C(=O)NC(=O)[C@@H]2CCCN12`, the Activity [9] is reported as “Non-toxic”, the Activity [10] is reported as “Toxic” and the Activity [11] is reported as “inactive”. The Activity [12] was “Toxic”, the Activity [13] was “inactive” and the Activity [14] was “Non-toxic”. For the same molecule, the Activity [15] was “inactive”, the Activity [16] was “inactive” and the Activity [17] was “inactive”. The Activity [18] was “inactive”, the Activity [19] was “Non-toxic” and the Activity [20] was “Toxic”. The Activity [21] was “inactive”, the Activity [22] was “inactive” and the Activity [23] was “Non-toxic”. For the same molecule, the Activity [24] was “inactive”, the Activity [25] was “inactive” and the Activity [26] was “inactive”. The Activity [27] was “inactive” and the Activity [28] was “Non-toxic”.
